# Pyk2 oligo antag – Pyk2 (human) oligomerization antagonism; hit rate 0.83% among 99,000; Q14289; z-score (the deposit names both 25 µM and 10 µM); Q293 cells, Pyk2 FERM NanoBiT luminescence; stronger effect = lower value;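 active = Z-score of -3 or lower, scaled per plate to the spread of control and sample wells; inactive = z-score above -3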;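 also: negative z-score means lost luminescence so less FERM oligomerization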
# LYP act – LYP (human) phosphatase activation; recombinant LYP, DiFMUP fluorescence; 0 = plate median, 100 = signal doubled; Q9Y2R2; hit rate 0.11% among 96,000; activation, % at 2 µM;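 active = activation at 2 µM above a set limit, the mean plus 5 SD, cut at about 37% in these data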
# PTPN22 inh 2 – LYP (human) phosphatase inhibition; inhibition, % at 2 µM; hit rate 0.21% among 96,000; recombinant LYP catalytic domain, DiFMUP fluorescence; Q9Y2R2;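 active = inhibition at 2 µM at or above a set limit, the screen mean plus 3 SD, cut at about 24% in these data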;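 also: 0% = DMSO with enzyme and 100% = enzyme fully blocked by orthovanadate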
# HIV Rev-RRE inh – disrupts HIV-1 Rev binding to RRE RNA; P05866; Rev peptide-RRE RNA binding, FRET; inhibition, % at 8 µM; hit rate 0.79% among 97,000; AID 704;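 active = inhibition above the screen-wide mean plus 3 SD, cut at about 35% in these data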;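 also: 0% = median DMSO wells and 100% = median Neomycin B control wells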
#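 Test system: Cy5-tagged RRE RNA duplex with fluorescein-tagged Rev peptide; Probe or stimulus: labelled Rev peptide; Schedule: 5 min preincubation and 15 min binding, 25 °C; Signal: FRET fluorescence readout; Evaluation: % inhibition from 671/540 nm acceptor-to-donor ratio, scaled between controls; Control set: DMSO and neomycin B.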
# The depositor's hits bear a star; · = not tested or not shown; [ ] = remark or other dose. Only some compounds are listed: those with a hit (about 1.8% of all), similar ones and a draw of the others.
SMILES,Pyk2 oligo antag,LYP act,PTPN22 inh 2,HIV Rev-RRE inh
O=C1C2C3C=CC(C4CC34)C2C(=O)N1/N=C/c1ccc(-c2ccc(F)cc2[N+](=O)[O-])o1 (configuration not stated),-0.77,-11,13,42*
O=C1NC(c2ccccc2)=C(c2nc3ccccc3s2)C(c2ccccc2)N1 (configuration not stated),-3.6*,0,2,5
Cc1cc(C)nc(SCC(=O)Nc2ccc(N3CCOCC3)c(Cl)c2)n1,0.82,-15,18,2
CSc1nnc2c3ccccc3n(Cc3ccccc3)c2n1,-2.2,-8,10,-2
O=C(c1cccc(F)c1)N1CCN(c2cccc(Cl)c2)CC1,0.62,-2,-1,141*[fluorescence artefact?]
O=C(CN1C(=O)C2CC=CCC2C1=O)NCC1COc2ccccc2O1 (configuration not stated),0.12,-3,5,10
O=C1NC(c2ccccn2)Nc2sc3c(c21)CCC3 (configuration not stated),-0.18,6,-8,4
Cc1ccc(N(C(=O)Cn2nnc(-c3cccs3)n2)C(C(=O)NC2CCCC2)c2ccncc2)cc1 (configuration not stated),-0.02,-5,8,2
CCn1c2ccccc2c2cc(N)ccc21,0.25,3,-4,57*
CCn1c2ccccc2c2cc(/C(C)=N/O)ccc21,-0.55,-1,5,13
CCOc1cc(C2C(C#N)=C(N)SC(N)=C2C#N)ccc1OCCN1CCOCC1,0.14,3,-7,75*
COc1cc(N2CCCC2)c(OC)cc1/C=C(/C#N)c1ccc(F)cc1,-2.7,6,-6,95*[fluorescence artefact?]
COc1cccc(/C=N/NC(=O)c2ccccc2N(Cc2ccccc2)S(=O)(=O)c2ccccc2)c1OC,-2.7,-7,11,-1
Cc1cccc(C(=O)Nc2ccccc2SCC2CSc3nc4ccccc4c(=O)n32)c1 (configuration not stated),-0.04,2,-4,7
COC(=O)c1cccc(NS(=O)(=O)c2cccs2)c1C,-0.45,-9,8,7
CN1CCc2c(sc3c2C(=O)NC(c2ccccn2)N3)C1 (configuration not stated),-0.02,-5,7,43*
CCOC(=O)CC(=O)CSc1nc(-c2cccnc2)ccc1C#N,-0.54,-6,3,88*[fluorescence artefact?]
O=C1c2ccccc2C(=O)N1CC1=CCS(=O)(=O)C1,-0.28,23,-25,8
N#C/C(=C/c1ccc(Sc2nc3ccccc3[nH]2)o1)c1cccc(Br)c1,-3.1*,8,-6,16
COc1cc(C(=O)N2CCC(O)(c3ccccc3)CC2)cc(OC)c1OC,-0.06,-4,1,8
CCSC1=C(C#N)C(c2ccc(F)cc2)CC(=O)N1 (configuration not stated),·,4,-7,2
CC1(C)CC(=O)C2=C(C1)OC(N)=C(C#N)C2C1CC=CCC1 (configuration not stated),-1.7,8,-8,0
COc1ccc(C(=O)/C=C/c2ccccc2OC)c(OC(=O)c2ccc([N+](=O)[O-])cc2)c1,-3.3*,-14,12,7
COc1ccc(OC)c(C2=Nn3c(nnc3-c3cc(OC)c(OC)c(OC)c3)SC2)c1,-3.1*,-2,3,12
O=c1[nH]c2cc3c(cc2cc1CN(Cc1nnnn1CC1CCCO1)C1CCCCC1)OCO3 (configuration not stated),1,0,0,39*
SMILES,Pyk2 oligo antag,LYP act,PTPN22 inh 2,HIV Rev-RRE inh
O=C(CCn1cccc1)NCc1ccc(Cl)cc1,0.49,-7,7,5
COC(=O)n1c(=O)oc2cc(S(=O)(=O)N3CCOCC3)ccc21,0.47,·,·,·
Cc1cc(NCCO)c2ccccc2n1,-0.41,10,-7,4
N#C/C(=C/c1ccc(Sc2nc3ccccc3[nH]2)o1)c1cccc(F)c1,-3.2*,2,-2,16
CCNc1ccc(Br)cc(C(=O)/C=C/c2ccc(Cl)cc2Cl)c1=O,0.13,-2,1,79*[fluorescence artefact?]
Cc1oc2cc(O)cc(O)c2c(=O)c1-c1ccc2c(c1)OCCCO2,-3.4*,-8,8,2
Cc1nn(-c2cc(N3CCCCCC3)ccc2[N+](=O)[O-])c(=O)c2ccccc12,-4.1*,6,-4,2
CCCNS(=O)(=O)c1cccc(C(=O)NC2CCCc3ccccc32)c1 (configuration not stated),-0.07,-5,4,5
CSc1nnc2c3ccccc3n(CCc3ccccc3)c2n1,-3.3*,·,·,·
COc1cc(C2C(C#N)=C(N)OC3=C2C(=O)CC(C)(C)C3)c([N+](=O)[O-])cc1OC (configuration not stated),1.3,6,-2,49*
CN1CCCN(C(=O)Cc2c(Cl)cccc2Cl)c2nc3ccccc3nc21,-0.23,-5,3,20
O=S(=O)(/N=C(/Nc1cccc2ccccc12)c1ccccc1)c1cccs1,-0.83,7,-2,7
CCn1c2ccccc2c2nnc(SCC(=O)N3CC(C)OC(C)C3)nc21 (configuration not stated),-0.63,-8,6,2
Cc1sc(NC(=O)c2sc3nc4c(C)cccc4cc3c2N)c(C#N)c1C,-0.46,-54,56*,101*[fluorescence artefact?]
Cc1ccccc1OC1C(=O)N(Cc2ccc3c(c2)OCO3)C1c1sccc1C (configuration not stated),-1.9,-1,5,8
COc1ccc(CCN2C(=O)c3[nH]nc(-c4ccccc4O)c3C2c2cccc(O)c2)cc1OC (configuration not stated),-3.8*,1,-3,14
CCCCCCCCOc1ccc(C2OC34CCCCC3C(C#N)(C#N)C2(C#N)C(=N)O4)cc1 (configuration not stated),0.45,-4,8,43*
COc1ccc(C2C(C#N)=C(N)OC(C(C)(C)C)=C2C#N)cc1OC (configuration not stated),0.4,-6,6,3
COc1ccc(-n2cnc3cc(NS(=O)(=O)c4ccc(C)cc4)ccc32)cc1,-2.1,7,-5,20
Cc1[nH]c2ccccc2c1SCC(=O)O,0.56,-17,17,9
COc1cc(N2CCCC2)c(OC)cc1/C=c1/sc2nc3ccccc3n2c1=O,·,-5,3,133*[fluorescence artefact?]
Cc1csc(NC(=O)c2sc3nc(-c4cccs4)ccc3c2N)n1,·,-5,7,102*[fluorescence artefact?]
CCOC(=O)c1c(NC(=S)Nc2ccccc2)sc2c1CCN(CCc1ccccc1)C2,·,-8,10,124*[fluorescence artefact?]
CCCCC1OC23CCCCC2C(C#N)(C(=N)O3)C1(C#N)C#N (configuration not stated),0.43,4,0,20
COc1ccc(C2NC3=C(CCCC3)C(C#N)(C#N)C2(C#N)C#N)cc1 (configuration not stated),·,-15,13,46*
SMILES,Pyk2 oligo antag,LYP act,PTPN22 inh 2,HIV Rev-RRE inh
O=C(Cn1nnc2ccccc21)OCC(=O)c1ccc(Cl)c(Cl)c1,-4*,4,-8,1
Cc1nnsc1C(=O)NC1CCCCC1,1.5,-9,14,1
CCC(=O)Nc1ccccc1C(=O)NC1CCCCC1,-0.38,9,-7,3
CCN(CC)S(=O)(=O)c1ccc2c(c1)nc(SCC(=O)NC1CC1)n2-c1ccccc1OC,-3.3*,-2,6,5
Oc1c(Cl)cc(Cl)cc1C=Nc1ccc2c(c1)OCCO2,-0.59,-6,7,46*
CC(C)CN(CC(C)C)C(=O)C12CCC(C)(C(=O)O1)C2(C)C (configuration not stated),-0.3,0,6,7

# Screening data from PubChem BioAssay.
